Measurements published in ChEMBL document CHEMBL1212914, “A novel water-soluble gossypol derivative increases chemotherapeutic sensitivity and promotes growth inhibition in colon cancer” (J Med Chem, 2010).
“And” between values parts separate entries of the source, which are not always exact repeats. Equal values may be shown once.

Experiments:
A549 = assay: Cytotoxicity against human A549 cells after 72 hrs by MTT assay; assay type: functional, cell-based; settings: A549, 72 h
Outline: (§1)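 Compounds dissolved in DMSO; cells seeded at 5 × 10^3 per well and treated after adherence with a range of concentrations for 72 h, with DMSO as negative control. MTT was added for 4 h at 37 °C in the dark, formazan dissolved in DMSO, and absorbance read. IC50 (μM) was calculated as the mean of three independent experiments.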

MDA-MB-435 = assay: Cytotoxicity against human MDA-MB-435 cells after 72 hrs by MTT assay; assay type: functional, cell-based; outline: as §1
MCF7 = assay: Cytotoxicity against human MCF7 cells after 72 hrs by MTT assay; assay type: functional, cell-based; outline: as §1
HCT-116 = assay: Cytotoxicity against human HCT116 cells after 72 hrs by MTT assay; assay type: functional, cell-based; outline: as §1
B16-F10 = assay: Cytotoxicity against mouse B16F10 cells after 72 hrs by MTT assay; assay type: functional, cell-based; outline: as §1
PC-3 = assay: Cytotoxicity against human PC3 cells after 72 hrs by MTT assay; assay type: functional, cell-based; outline: as §1
4T1 = assay: Cytotoxicity against mouse 4T1 cells after 72 hrs by MTT assay; assay type: functional, cell-based; outline: as §1
CT26 = assay: Cytotoxicity against mouse CT26 cells after 72 hrs by MTT assay; assay type: functional, cell-based; outline: as §1
MCF-7 (Homo sapiens) = assay: Cytotoxicity against human MCF-7 cells after 72 hrs by MTT assay; settings: MCF-7, 72 h
Mus musculus [1] = assay: Toxicity in BALB/c mouse assessed as mortality at 120 umol/kg, po administered daily once for 12 days measured on day 8; assay type: organism-based; settings: in vivo, 288 h
Outline: (§2)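 Male BALB/c mice aged 6-8 weeks, n = 6 per group, received 120 μmol/kg by gavage once daily for 12 days in 10% ethanol, with 10% ethanol alone as the control. Survival was followed over time, and mice were weighed at day 12 and then sacrificed. Small intestine was paraffin-embedded, cut into 5 μm sections, H&E-stained and examined by light microscopy. Student's t test was used.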

Mus musculus [2] = assay: Toxicity in BALB/c mouse assessed as mortality at 120 umol/kg, po administered daily once for 12 days; assay type: organism-based; settings: in vivo, 288 h; outline: as §2
Mus musculus [3] = assay: Toxicity in BALB/c mouse assessed as induction of small intestine damage at 120 umol/kg, po administered daily once for 12 days; assay type: organism-based; settings: in vivo, 288 h; outline: as §2
SW-620 = assay: Cytotoxicity against human SW620 cells after 72 hrs by MTT assay; assay type: functional, cell-based; settings: sw-620; outline: as §1
[4] = Solubility of the compound in 100 gram of water; assay type: physicochemical; settings: buffer
Outline: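 Water solubility was measured at 37 °C as the mass of compound dissolving in 100 g of H2O.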

Structure (SMILES)	IC50 (A549) [µM]	IC50 (MDA-MB-435; Homo sapiens, MDA-MB-435, 72 h) [µM]	IC50 (MCF7; Homo sapiens, MCF7, 72 h) [µM]	IC50 (HCT-116; Homo sapiens, HCT-116, 72 h) [µM]	IC50 (B16-F10; Mus musculus, B16-F10, 72 h) [µM]	IC50 (PC-3; Homo sapiens, PC-3, 72 h) [µM]	IC50 (4T1; Mus musculus, 4T1, 72 h) [µM]	IC50 (CT26; Mus musculus, CT26, 72 h) [µM]	IC50 (MCF-7 (Homo sapiens)) [µM]	other results
Cc1cc2c(C(C)C)c(O)c(O)c(/C=N/C3C(=O)N4[C@@H]3SC(C)(C)[C@@H]4C(=O)O)c2c(O)c1-c1c(C)cc2c(C(C)C)c(O)c(O)c(/C=N/C3C(=O)N4[C@@H]3SC(C)(C)[C@@H]4C(=O)O)c2c1O (single isomer, unassigned)	> 40	> 40	> 40	> 40	> 40	> 40	> 40	> 40	> 40	
Cc1cc2c(C(C)C)c(O)c(O)c(C=O)c2c(O)c1-c1c(C)cc2c(C(C)C)c(O)c(O)c(C=O)c2c1O [GOSSYPOL]			12.6				18.8		12.6	Activity (Mus musculus [1]): Toxic; Activity (Mus musculus [2]): Non-toxic; Activity (Mus musculus [3]): Toxic; IC50 (MDA-MB-435; mda-mb-435): 11.8 µM and 33.2 µM; IC50 (MCF7; mcf7): 21.6 µM; IC50 (SW-620): 17.2 µM; IC50 (HCT-116; hct-116): 3.33 µM and 22 µM; IC50 (B16-F10; b16-f10): 5.54 µM and 18 µM; IC50 (PC-3; pc-3): 9.14 µM and 22.4 µM; IC50 (4T1; 4t1): 21.5 µM; IC50 (CT26; ct26): 2.21 µM and 13.6 µM; solubility [4]: < 0.001 g
COC(=O)C(/N=C/c1c(O)c(O)c(C(C)C)c2cc(C)c(-c3c(C)cc4c(C(C)C)c(O)c(O)c(/C=N/C(C(=O)OC)c5c[nH]c6ccccc56)c4c3O)c(O)c12)c1c[nH]c2ccccc12 (configuration not stated)	> 40	> 40	> 40	> 40	> 40	> 40	> 40	> 40	> 40	
CO[C@@H](c1ccc([N+](=O)[O-])cc1)[C@H](CO)/N=C/c1c(O)c(O)c(C(C)C)c2cc(C)c(-c3c(C)cc4c(C(C)C)c(O)c(O)c(/C=N/[C@@H](CO)[C@@H](OC)c5ccc([N+](=O)[O-])cc5)c4c3O)c(O)c12	> 40	> 40	> 40	17.7	> 40	> 40	> 40	> 40	> 40	
